Measured values from ChEMBL document CHEMBL1153829, “Exploiting chemical libraries, structure, and genomics in the search for kinase inhibitors” (Science, 1998).
The source made the active and inactive calls. Unless noted, the calls are words filed in the database; no cut-off is given here.

Assays:
Saccharomyces cerevisiae [1] = assay: Increase in PHO81 mRNA level in delta snq2, delta pdr5 and delta erg6 knock out yeast YRP1 at 25 µM after 2 hrs by high-density oligonucleotide array; format: functional, organism-based; settings: 25 M
How it was run: (§1)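 Drug-sensitized S. cerevisiae cultures grown to late logarithmic phase, then exposed to 25 μM inhibitor for 2 h. Polyadenylated mRNA isolated, converted to biotin-labeled cRNA and hybridized to a set of four high-density arrays carrying more than 260,000 25-nucleotide oligomers. Transcripts scored as changed when they shifted more than twofold in triplicate hybridizations for each of two independent experiments.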

Saccharomyces cerevisiae [2] = assay: Increase in PCL5 mRNA level in delta snq2, delta pdr5 and delta erg6 knock out yeast YRP1 at 25 µM after 2 hrs by high-density oligonucleotide array; format: functional, organism-based; how it was run: as §1
Saccharomyces cerevisiae [3] = assay: Increase in CTT1 mRNA level in delta snq2, delta pdr5 and delta erg6 knock out yeast YRP1 at 25 µM after 2 hrs by high-density oligonucleotide array; format: functional, organism-based; settings: 25 M; how it was run: as §1
Saccharomyces cerevisiae [4] = assay: Increase in PHO5 mRNA level in delta snq2, delta pdr5 and delta erg6 knock out yeast YRP1 at 25 µM after 2 hrs by high-density oligonucleotide array; format: functional, organism-based; how it was run: as §1
Saccharomyces cerevisiae [5] = assay: Increase in PHO84 mRNA level in delta snq2, delta pdr5 and delta erg6 knock out yeast YRP1 at 25 µM after 2 hrs by high-density oligonucleotide array; format: functional, organism-based; how it was run: as §1
Saccharomyces cerevisiae [6] = assay: Increase in PHO8 mRNA level in delta snq2, delta pdr5 and delta erg6 knock out yeast YRP1 at 25 µM after 2 hrs by high-density oligonucleotide array; format: functional, organism-based; how it was run: as §1
Saccharomyces cerevisiae [7] = assay: Increase in YBR296c mRNA level in delta snq2, delta pdr5 and delta erg6 knock out yeast YRP1 at 25 µM after 2 hrs by high-density oligonucleotide array; format: functional, organism-based; settings: 25 M; how it was run: as §1
Saccharomyces cerevisiae [8] = assay: Induction of YPR184W gene expression in delta snq2, delta pdr5 and delta erg6 knock out yeast YRP1 at 25 µM after 2 hrs by high-density oligonucleotide array; format: functional, organism-based
How it was run: (§2)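 Drug-sensitized yeast strain grown to late logarithmic phase, then exposed to 25 μM inhibitor for 2 h. Polyadenylated mRNA was isolated and converted to biotin-labeled cRNA, which was hybridized to a set of four arrays carrying over 260,000 25-nucleotide oligomers. Transcripts changing more than twofold were scored, from triplicate hybridizations in each of two independent experiments.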

Saccharomyces cerevisiae [9] = assay: Upregulation of INO1 gene expression in delta snq2, delta pdr5 and delta erg6 knock out yeast YRP1 at 25 µM after 2 hrs by high-density oligonucleotide array; format: functional, organism-based; settings: 25 M; how it was run: as §2
Saccharomyces cerevisiae [10] = assay: Decrease in RPL4A mRNA level in delta snq2, delta pdr5 and delta erg6 knock out yeast YRP1 at 25 µM after 2 hrs by high-density oligonucleotide array; format: functional; how it was run: as §1
Saccharomyces cerevisiae [11] = assay: Effect on YOL155C gene expression in delta snq2, delta pdr5 and delta erg6 knock out yeast YRP1 bearing cdc28-4 mutant allele assessed as change in mRNA level at 25 µM after 2 hrs by high-density oligonucleotide array; format: functional, organism-based
Saccharomyces cerevisiae [12] = assay: Effect on ZMS1 gene expression in delta snq2, delta pdr5 and delta erg6 knock out yeast YRP1 bearing cdc28-4 mutant allele assessed as change in mRNA level at 25 µM after 2 hrs by high-density oligonucleotide array; format: functional, organism-based; settings: 25 M
Saccharomyces cerevisiae [13] = assay: Effect on CYC3 gene expression in delta snq2, delta pdr5 and delta erg6 knock out yeast YRP1 bearing cdc28-4 mutant allele assessed as change in mRNA level at 25 µM after 2 hrs by high-density oligonucleotide array; format: functional, organism-based; settings: 25 M
Saccharomyces cerevisiae [14] = assay: Effect on YGL121C gene expression in delta snq2, delta pdr5 and delta erg6 knock out yeast YRP1 bearing cdc28-4 mutant allele assessed as change in mRNA level at 25 µM after 2 hrs by high-density oligonucleotide array; format: functional, organism-based; settings: 25 M
Saccharomyces cerevisiae [15] = assay: Effect on YKL071W gene expression in delta snq2, delta pdr5 and delta erg6 knock out yeast YRP1 bearing cdc28-4 mutant allele assessed as change in mRNA level at 25 µM after 2 hrs by high-density oligonucleotide array; format: functional, organism-based
Saccharomyces cerevisiae [16] = assay: Effect on HAC1 gene expression in delta snq2, delta pdr5 and delta erg6 knock out yeast YRP1 assessed as change in mRNA level at 25 µM after 2 hrs by high-density oligonucleotide array; format: functional, organism-based; how it was run: as §1
Saccharomyces cerevisiae [17] = assay: Effect on YHR143W gene expression in delta snq2, delta pdr5 and delta erg6 knock out yeast YRP1 assessed as change in mRNA level at 25 µM after 2 hrs by high-density oligonucleotide array; format: functional, organism-based; settings: 25 M; how it was run: as §1
Saccharomyces cerevisiae [18] = assay: Effect on HTA1 gene expression in delta snq2, delta pdr5 and delta erg6 knock out yeast YRP1 bearing cdc28-4 mutant allele assessed as change in mRNA level at 25 µM after 2 hrs by high-density oligonucleotide array; format: functional, organism-based
Saccharomyces cerevisiae [19] = assay: Effect on HTA2 gene expression in delta snq2, delta pdr5 and delta erg6 knock out yeast YRP1 bearing cdc28-4 mutant allele assessed as change in mRNA level at 25 µM after 2 hrs by high-density oligonucleotide array; format: functional, organism-based
Saccharomyces cerevisiae [20] = assay: Upregulation of YER150w gene expression in delta snq2, delta pdr5 and delta erg6 knock out yeast YRP1 at 25 µM after 2 hrs by high-density oligonucleotide array; format: functional, organism-based; settings: 25 M; how it was run: as §2
Saccharomyces cerevisiae [21] = assay: Effect on TFS1 gene expression in delta snq2, delta pdr5 and delta erg6 knock out yeast YRP1 assessed as change in mRNA level at 25 µM after 2 hrs by high-density oligonucleotide array; format: functional, organism-based; how it was run: as §1
Saccharomyces cerevisiae [22] = assay: Growth inhibition of delta snq2, delta pdr5 and delta erg6 knock out yeast YRP1 assessed as induction of uniform arrest morphology; format: functional, organism-based
Saccharomyces cerevisiae [23] = assay: Downregulation of EGT2 mRNA expression in delta snq2, delta pdr5 and delta erg6 knock out yeast YRP1 at 25 µM after 2 hrs by high-density oligonucleotide array; format: functional, organism-based; settings: 25 M; how it was run: as §1
Saccharomyces cerevisiae [24] = assay: Effect on FAR1 gene expression in delta snq2, delta pdr5 and delta erg6 knock out yeast YRP1 assessed as change in mRNA level at 25 µM after 2 hrs by high-density oligonucleotide array; format: functional, organism-based; how it was run: as §1
Saccharomyces cerevisiae [25] = assay: Down regulation of CLB2 mRNA expression in delta snq2, delta pdr5 and delta erg6 knock out yeast YRP1 assessed as change in mRNA level at 25 µM after 2 hrs by high-density oligonucleotide array; format: functional, organism-based; how it was run: as §1
Saccharomyces cerevisiae [26] = assay: Induction of HXT5 gene expression in delta snq2, delta pdr5 and delta erg6 knock out yeast YRP1 at 25 µM after 2 hrs by high-density oligonucleotide array; format: functional, organism-based; how it was run: as §2
Saccharomyces cerevisiae [27] = assay: Induction of PCK1 gene expression in delta snq2, delta pdr5 and delta erg6 knock out yeast YRP1 at 25 µM after 2 hrs by high-density oligonucleotide array; format: functional, organism-based; settings: 25 M; how it was run: as §2
Saccharomyces cerevisiae [28] = assay: Effect on PGM2 gene expression in delta snq2, delta pdr5 and delta erg6 knock out yeast YRP1 assessed as change in mRNA level at 25 µM after 2 hrs by high-density oligonucleotide array; format: functional, organism-based; settings: 25 M; how it was run: as §1
Saccharomyces cerevisiae [29] = assay: Upregulation of HSP26 gene expression in delta snq2, delta pdr5 and delta erg6 knock out yeast YRP1 at 25 µM after 2 hrs by high-density oligonucleotide array; format: functional, organism-based; how it was run: as §2
Saccharomyces cerevisiae [30] = assay: Upregulation of HSP82 gene expression in delta snq2, delta pdr5 and delta erg6 knock out yeast YRP1 at 25 µM after 2 hrs by high-density oligonucleotide array; format: functional, organism-based; how it was run: as §2
Saccharomyces cerevisiae [31] = assay: Upregulation of PDR10 gene expression in delta snq2, delta pdr5 and delta erg6 knock out yeast YRP1 at 25 µM after 2 hrs by high-density oligonucleotide array; format: functional, organism-based; settings: 25 M; how it was run: as §2
Saccharomyces cerevisiae [32] = assay: Upregulation of PDR15 gene expression in delta snq2, delta pdr5 and delta erg6 knock out yeast YRP1 at 25 µM after 2 hrs by high-density oligonucleotide array; format: functional, organism-based; settings: 25 M; how it was run: as §2

Structure (SMILES) | Activity (Saccharomyces cerevisiae [1]) | Activity (Saccharomyces cerevisiae [2]) | Activity (Saccharomyces cerevisiae [3]) | Activity (Saccharomyces cerevisiae [4]) | Activity (Saccharomyces cerevisiae [5]) | Activity (Saccharomyces cerevisiae [6]) | Activity (Saccharomyces cerevisiae [7]) | Activity (Saccharomyces cerevisiae [8]) | Activity (Saccharomyces cerevisiae [9]) | fold change (FC) (Saccharomyces cerevisiae [10]) | Activity (Saccharomyces cerevisiae [11]) | Activity (Saccharomyces cerevisiae [12]) | Activity (Saccharomyces cerevisiae [13]) | Activity (Saccharomyces cerevisiae [14]) | Activity (Saccharomyces cerevisiae [15]) | Activity (Saccharomyces cerevisiae [16]) | Activity (Saccharomyces cerevisiae [17]) | Activity (Saccharomyces cerevisiae [18]) | Activity (Saccharomyces cerevisiae [19]) | Activity (Saccharomyces cerevisiae [20]) | other results
CN1CC[C@H](c2c(O)cc(O)c3c(=O)cc(-c4ccccc4Cl)oc23)[C@H](O)C1 [ALVOCIDIB] | Active | Active | Active | Active | Active | Active | Active | Active | Active | 3 | Active | Active | Active | Active | Active | Active | Active | Active | Active | Active | Activity (Saccharomyces cerevisiae [21]): Active; Activity (Saccharomyces cerevisiae [22]): inactive; Activity (Saccharomyces cerevisiae [23]): Active; Activity (Saccharomyces cerevisiae [24]): Active; Activity (Saccharomyces cerevisiae [25]): Active; Activity (Saccharomyces cerevisiae [26]): Active; Activity (Saccharomyces cerevisiae [27]): Active; Activity (Saccharomyces cerevisiae [28]): Active; Activity (Saccharomyces cerevisiae [29]): Active; Activity (Saccharomyces cerevisiae [30]): Active; Activity (Saccharomyces cerevisiae [31]): Active; Activity (Saccharomyces cerevisiae [32]): Active
CC(C)n1cnc2/c(=N/c3cccc(Cl)c3)nc(NCCO)[nH]c21 | Active | Active | Active | Active | Active | Active | Active | Active | Active | 3 | Active | Active | Active | Active | Active | Active | Active | Active | Active | Active | Activity (Saccharomyces cerevisiae [21]): Active; Activity (Saccharomyces cerevisiae [22]): inactive; Activity (Saccharomyces cerevisiae [23]): Active; Activity (Saccharomyces cerevisiae [24]): Active; Activity (Saccharomyces cerevisiae [25]): Active; Activity (Saccharomyces cerevisiae [26]): Active; Activity (Saccharomyces cerevisiae [27]): Active; Activity (Saccharomyces cerevisiae [28]): Active; Activity (Saccharomyces cerevisiae [29]): Active; Activity (Saccharomyces cerevisiae [30]): Active; Activity (Saccharomyces cerevisiae [31]): Active; Activity (Saccharomyces cerevisiae [32]): Active
